# Hits are enriched below; roughly 11% of the tested compounds scored in any of these assays.
# S1P3 agonist = S1P3 (human) receptor agonism. Q99500. 0.1% of 60,000 active. S1P3 NFAT-BLA reporter cells, FRET ratio; relative to 1 µM S1P, basal subtracted. AID 373. activation, % at 4.5 µM;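 active = activation above the screen-wide mean plus 3 SD, cut at about 4.5% in these data, passing the limit was not always enough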
#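 Benchmarks: high control 1 µM S1P / System: stable CHO line with human S1P3, Gα16, NFAT-BLA reporter / Dosing: single compound concentration, 4.5 µM final / Timing: 4 h compound at 37 °C, 2 h substrate at RT / Measured by: FRET β-lactamase substrate fluorescence, excitation 405 nm, 460/535 nm emission ratio, background-subtracted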
# D1 mod = D1 dopamine receptor (human) allosteric modulation; P21728; HEK293 D1, CRE-luciferase, dopamine EC30 potentiation; actives deviate in either direction; B-score at 10 µM; 5.9% of 58,000 active;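 active = luminescence count or its row- and column-corrected plate score outside the 99.7% band of the plate's sample wells, on either side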
# M1 antag = antagonists of rat M1 muscarinic receptor; CHO-M1 cells, Fluo-4 calcium, ACh EC80 antagonist mode; stronger effect = lower value; P08482; B-score at 10 µM; 3.4% of 64,000 active;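 active = calcium fluorescence response, raw or row-and-column corrected B-score, differing from the plate sample mean either way at a set confidence level, mostly lower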
# S1P1 ag-PAM = agonists and agonism potentiators of human S1P1 receptor; S1P1 CRE-bla cells, forskolin, beta-lactamase FRET, potentiator mode; S1P1 agonist co-added at EC20, 2 nM; 100% = saturating reference agonist, 0% = basal; P21453; 0.57% of 56,000 active; activation, % at 9.5 µM;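 active = activation above a cutoff set at the mean activation of all tested compounds plus 3 SD, cut at about 54% in these data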;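 also: forskolin at 4 µM as EC80 and the EC20 agonist is SEW2871; 100% = SEW2871 at its EC100 plus forskolin at EC80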
# Target sequence (P21453 whole entry, looked up): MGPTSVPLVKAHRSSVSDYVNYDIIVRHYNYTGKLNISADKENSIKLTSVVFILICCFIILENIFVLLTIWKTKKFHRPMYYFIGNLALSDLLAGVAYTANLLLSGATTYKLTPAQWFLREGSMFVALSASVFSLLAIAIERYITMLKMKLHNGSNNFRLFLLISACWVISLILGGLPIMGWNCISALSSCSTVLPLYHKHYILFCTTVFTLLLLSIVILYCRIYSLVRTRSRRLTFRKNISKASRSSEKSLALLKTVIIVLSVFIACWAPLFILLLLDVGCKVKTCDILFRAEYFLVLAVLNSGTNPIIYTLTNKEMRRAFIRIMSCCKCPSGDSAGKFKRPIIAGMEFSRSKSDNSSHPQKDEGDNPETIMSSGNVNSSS
# M1 agonist = agonists of M1 muscarinic receptor; CHO-M1 cells, Fluo-4 calcium fluorescence, agonist mode; stronger effect = higher value; B-score at 10 µM; 3% of 64,000 active;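 active = fluorescence rise, raw or as B-score row- and column-corrected plate score, outside the 99.7% band of its plate's samples, either direction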
# D1 mod confirm = D1 receptor (human) allosteric modulation, confirmed. 88% of 2,200 active. HEK293 D1 CRE-luciferase, dopamine EC30 potentiation; stronger effect = higher value. luminescence at 10 µM. shares compounds with D1 mod;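 active = luminescence in either of two replicates above the same-plate mean plus 3 SD of the low-dose dopamine control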
# D1 no dopamine = secondary test of D1 modulators: activity without dopamine; 0.8% of 1,900 active; AID 646; luminescence at 10 µM; HEK293 D1 CRE-luciferase, luminescence, no dopamine; stronger effect = higher value; shares compounds with D1 mod; in the data active = luminescence above about 3900
# Isoprot counter = alters isoproterenol CRE-luciferase response in HEK293 cells; AID 647; calls only at 10 µM; HEK293 D1 CRE-luciferase, isoproterenol EC30 counter-screen; shares compounds with D1 mod; 63% of 2,200 active;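 active = luminescence in either replicate above plate mean of wells with a partly effective reference agonist dose plus 3 SD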;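 also: isoproterenol raises cAMP through native beta-adrenoceptor Gs so signal bypasses D1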
# * hit, by the source's call; i = inactive; nt = no result given; + = active, no number.
SMILES,S1P3 agonist,D1 mod,M1 antag,S1P1 ag-PAM,M1 agonist,D1 mod confirm,D1 no dopamine,Isoprot counter
O=C(NCc1ccco1)C(c1cccs1)N(C(=O)C1COc2ccccc2O1)c1cccc(O)c1 (stereo not given),-1,nt,-1.6,9,2.2,nt,nt,nt
Cc1cc(S(=O)(=O)NCCN(C)C)c(C)s1,0,-0.54,0.012,7,0.37,nt,nt,nt
COc1ccc(-c2csc3nc(C)n(-n4cccc4)c(=O)c23)cc1OC,-1,4.9*,0.12,-6,0.67,6784*,1784,i
COc1cc(CO)cc(Br)c1OCC(=O)N1CCCCC1,0,nt,0.012,-3,-0.22,nt,nt,nt
Cc1cc(C(F)(F)F)nc(SCC(=O)NC2CC3CCC2C3)n1 (stereo not given),-1,0.45,0.2,0,0.26,nt,nt,nt
CC1CCN(c2nc3c(c(=O)[nH]c(=O)n3C)n2Cc2ccccc2Cl)CC1,2,6.2*,-0.83,-25,1.3,14268*,1744,+
CCCCCC(=O)OC(CN1CCCCC1)CN1CCCC1=O (stereo not given),0,0.78,0.11,7,0.85,nt,nt,nt
N#Cc1nc(Cc2ccccc2)oc1NCc1ccccc1Cl,-1,12*,-1.6,nt,0.21,11100*,1556,+
Cc1ccc(S(=O)(=O)NCCCN2CCOCC2)cc1C,-1,nt,-0.38,nt,-1.1,nt,nt,nt
O=C1NC(Nc2nccs2)(C(F)(F)F)C(=O)N1CCc1ccccc1 (stereo not given),-1,0.11,-0.25,8,0.075,nt,nt,nt
CCSc1nc2c(c(=O)[nH]c(=O)n2C)n1Cc1ccc(Cl)cc1,0,5.5*,1.2,-52,-0.078,15452*,1584,+
CC(=O)NC1CC2CCCC(C1)N2S(=O)(=O)c1ccccc1 (stereo not given),nt,5.5*,nt,nt,nt,5928,1484,i
CCOc1ccc(C(=O)Nc2nnc(C)s2)cc1OCC,-1,5.9*,0.091,-16,-0.23,13964*,nt,+
Nc1c(C(=O)c2ccc(F)cc2)oc2ccccc12,-2,11*,0.018,5,0.065,24288*,1764,+
COCCn1c(C2CCCCC2)nc2sc3ccccc3c(=O)c2c1=O,0,3.4*,-0.018,-11,0.00086,10064*,nt,i
Cc1cc(C)n(CC(=O)n2c3c(c4ccccc42)CCCC3)n1,-3,5.7*,-0.96,-13,-0.17,11600*,1728,i
CN(C)S(=O)(=O)N(CC(=O)Nc1ccccc1C(F)(F)F)c1ccccc1,0,-0.032,-0.22,nt,0.0057,nt,nt,nt
CCOC(=O)c1oc2cccc(OCC(O)CNC(C)C)c2c1C (stereo not given),1,1.6,1,-18,-0.0085,nt,nt,nt
COc1ccc(N=C(C)C2=C(O)COC2=O)cc1,-1,-0.1,0.8,-22,0.66,nt,nt,nt
CCc1nc(N2CCCCC2)c2oc3ccccc3c2n1,-1,6.3*,-0.15,-7,1.3,6440*,1852,i
CC(=O)Nc1ccccc1C(=O)N1CC(C)OC(C)C1 (stereo not given),0,-0.82,0.00021,-3,0.42,nt,nt,nt
Nc1c(C(=O)NC2CC2)c2nc3ccccc3nc2n1-c1ccc2c(c1)OCO2,2,-1.3,-0.14,-29,-0.54,nt,nt,nt
C=CCN1C(=O)/C(=C2\SC(N3CCOCC3)=NC2=O)c2cc(Br)ccc21,-2,9*,-0.12,-22,0.05,17804*,1580,+
O=C(O)c1ccc2noc(-c3ccccc3)c2c1,0,3*,0.29,12,-0.89,6504,1520,i
Cc1noc(C)c1CSc1ncnc2ccccc12,0,3.9*,-0.3,-32,-0.018,7560*,1844,i
SMILES,S1P3 agonist,D1 mod,M1 antag,S1P1 ag-PAM,M1 agonist,D1 mod confirm,D1 no dopamine,Isoprot counter
Fc1ccc(NCc2cccnc2)cc1,nt,0.56,0.17,nt,1.2,nt,nt,nt
CN(Cc1ccccc1)c1nc2c(c(=O)[nH]c(=O)n2C)n1CCCc1ccccc1,0,5.1*,-1.3,-51,1.1,12224*,1632,+
Clc1ccccc1-c1nnc2sc(-c3ccc(Br)o3)nn12,-1,2.3*,-0.17,11,1.2,8388*,1560,i
C=CCN(CC(=O)NCc1ccccc1)C(=O)c1csnn1,0,3*,-2.2,24,0.28,6904,1720,i
O=C(CCn1c(=O)oc2ccccc21)Nc1cccc(Cl)c1,-1,14*,-0.08,-10,-1.3,6680,1488,i
O=C(COC(=O)c1ccccc1F)c1ccc(-n2nncc2-c2ccco2)cc1,0,nt,-0.22,-2,0.084,nt,nt,nt
CCOC(=O)C(CCC#N)(CCC#N)C(=O)OCC,-1,0.75,-0.36,nt,-0.49,nt,nt,nt
N#Cc1c(NC(=O)CSc2ncnc3sccc23)oc(-c2ccco2)c1-c1ccco1,2,nt,-0.95,-13,2.3,nt,nt,nt
Cc1noc(C)c1S(=O)(=O)N1CCCC(C(=O)NCc2ccccn2)C1 (stereo not given),0,4.2*,0.25,3,-0.47,6380*,1568,i
N#CC1=C(N)N(c2ccccc2)C2=C(C(=O)CCC2)C1c1cccs1 (stereo not given),0,3.2*,-0.16,-2,-0.59,7976*,1556,i
CCOc1ccc(C2C=C(c3ccc(C)cc3)Nc3nnnn32)cc1 (stereo not given),0,0.02,0.14,3,1.5,nt,nt,nt
C/C=C/CSc1nc2c(c(=O)[nH]c(=O)n2C)n1C(C)C,0,6*,-0.54,-50,-0.25,12796*,1768,+
COc1ccc(-c2nnc(-c3ccc(Br)o3)o2)cc1OC,0,4.8*,0.67,10,1.5,8496*,1540,i
CCOC(=O)CSc1nnc(N)s1,0,-0.84,0.61,-18,1.2,nt,nt,nt
CCC(C(=O)N1CCc2ccccc2C1)n1nc(C)n2c(cc3occc32)c1=O (stereo not given),0,-0.13,-0.3,4,0.095,nt,nt,nt
CCCCCCn1c(SCC(=O)OC)nc2c1c(=O)[nH]c(=O)n2C,0,4.7*,-0.087,9,-0.51,5408,1472,+
Cc1cccc(-c2c3c(=O)n(C)c(=O)n(C)c3cn2C(C)C)c1,0,14*,0.38,14,2.8*,15796*,1340,+
N#C/C(=C1/CCCCCN1)c1nc2ccccc2s1,0,6.2*,0.33,7,-0.0075,8248*,1304,+
O=C(CCSc1nnc(-c2ccncc2)o1)Nc1ccc(F)cc1,0,-0.029,0.008,-2,0.59,nt,nt,nt
CCSc1ncnc2c1oc1ccccc12,-1,12*,0.064,-16,-0.01,11660*,1868,+
O=C1/C(=N/n2cnnc2)c2ccccc2N1Cc1ccccc1,0,1.4,0.036,0,-1,nt,nt,nt
COC(=O)CCC(=O)Nc1ccc(NC(=O)CCC(=O)OC)cc1,-1,-0.097,-0.76,-9,-0.087,nt,nt,nt
CC1(C)Cc2ccccc2-c2nc(NCCCO)n(-c3ccccc3)c(=O)c21,2,1.2,-0.14,-2,-0.0028,nt,nt,nt
